Test results published in ChEMBL document CHEMBL1127746, “Alpha-spirocyclopentyl- and alpha-spirocyclopropyl-gamma-butyrolactones: conformationally constrained derivatives of anticonvulsant and convulsant alpha,alpha-disubstituted gamma-butyrolactones” (J Med Chem, 1994).

What was measured:
[1] = target: T1, GABA-A receptor; anion channel (Rattus norvegicus) (UniProt O09028+P15431+P18506+P18508+P19969+P20236+P23574+P23576+P28471+P28473+P30191+P62813+P63079+P63138+Q91ZM7+Q9ES14); assay: Maximum Binding affinity for picrotoxinin (GABA-A) receptor of rat cerebral cortex; format: tissue-based
Outline: (§1)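 Saturation binding on rat cerebral cortex membranes in 50 mM Tris-citrate using 1-300 nM 35[S]-TBPS with test compound near its IC50, triplicate, 90 min at 25 °C. Filtration and scintillation counting. Kd and Bmax from Scatchard analysis; two or three experiments.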

Mus musculus = assay: Effective dose at which 50% of the mice were protected from clonic seizures induced by pentylenetetrazole (85 mg/kg); format: functional
Outline: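 Female CF-1 mice, 6-8 weeks old, dosed ip with test compound in 30% PEG (5-10 mice/dose). Non-convulsant compounds then challenged with PTZ 85 mg/kg given as 0.85% solution in 0.9% NaCl. Mice observed 30 min for seizures.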

[2] = target: T1, GABA-A receptor; anion channel (Rattus norvegicus); assay: Percent response relative to current produced by 1 uM GABA in rat hippocampal cells; details: Hippocampus
[3] = target: GABA-A receptor; anion channel; assay: Dissociation constant from displacement of 35[S]-TBPS binding from picrotoxinin (GABA-A) receptor of rat cerebral cortex; format: tissue-based; outline: as §1
[4] = target: GABA-A receptor; anion channel; assay: Displacement of 35[S]-TBPS from picrotoxinin (GABA-A) receptor of rat neuronal membranes; format: cell membranes, Membrane
Outline: (§2)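 Female Sprague-Dawley rat cerebral cortex membranes, washed and held in 50 mM Tris-citrate pH 7.5. 2 nM 35[S]-TBPS in NaBr with test compound, triplicate, 90 min at 25 °C. Filtration and scintillation counting; nonspecific binding with 10 μM TBPS or 100 μM picrotoxinin. IC50 by logistic fit of at least five concentrations; two or three experiments.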

[5] = Dose at which 50% of the mice failed the rotarod neurotoxicity test; details: mouse, in vivo
Outline: (§3)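 Female CF-1 mice (6-8 weeks) given test compound ip in 30% PEG, 5-10 mice/dose. Neurotoxicity scored as failure on the rotorod test. TD50 derived by log10 probit analysis of dose-response data.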

[6] = target: T1, GABA-A receptor; anion channel (Rattus norvegicus); assay: Percent response relative to current produced by 10 uM GABA in rat hippocampal cells; format: functional, cell-based; details: Hippocampus
[7] = Toxic dose at which 50% of the mice failed the rotarod neurotoxicity test; format: toxicity; details: mouse, in vivo; outline: as §3
[8] = target: T1, GABA-A receptor; anion channel (Rattus norvegicus); assay: Percent response relative to current produced by 1 uM GABA in rat hippocampal cells; format: functional, cell-based; details: Hippocampus
Outline: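 Whole-cell patch clamp of hippocampal neurons cultured from 1-day-old female Sprague-Dawley pups, 10-21 days in culture, held at -30 mV, CsCl-based pipette solution. 1 μM GABA with compound (10 mM or 1 mM) applied 2 s. Current expressed relative to the mean of GABA controls before and after; only ±10% recovery kept; mean ± SEM.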

[9] = […] dose at which 50% of the mice have clonic convulsions; details: mouse, in vivo; read-out: CD50 (the source's name)
Outline: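 Female CF-1 mice, 6-8 weeks old; test compound in 30% PEG given ip at 5-10 mice/dose. Animals observed 30 min for clonic seizures after injection. CD50 derived by log10 probit analysis from the number of animals with clonic seizures.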

[10] = target: GABA-A receptor; anion channel; assay: Inhibition of 35[S]-TBPS binding to GABA-A (picrotoxin) receptor of rat neuronal membranes; format: cell membranes, Membrane; outline: as §2

Compound	Bmax (pM (mg of protein)-1) [1]	ED50 (Mus musculus) [mg/kg]	Response [2] [%]	Kd [3] [nM]	IC50 [4] [nM]	TD50 [5] [mg/kg]	Response [6] [%]	TD50 [7] [mg/kg]	Response [8] [%]	TD50 [9] [mg/kg]	IC50 [10] [nM]
O=C1OCCC12CCCC2	1.04	385	220	48.8	810						
C[C@@H]1CC[C@H](C)C12CCOC2=O (stereo partly drawn)	0.54			38.5	780	> 500	198				
C[C@@H]1CC12CCOC2=O (stereo partly drawn)	1.14	259		40.4	3410		48	> 500			
CC1(C)CC12CCOC2=O (stereo not drawn)	0.86	221		35.4	1140	254			247		
CCC1(C(C)(C)C)CCOC1=O (stereo not drawn)	1.54			46.8	310				47	133	
CCC1(CC)CCOC1=O	1.51			37.2	750		301				
CC(C)C1(C)CCOC1=O (stereo not drawn)	0.99			47	740				116		
CC1(C)CCOC1=O		> 500					41	> 500			9200
C[C@H]1CC[C@H](C)C12CCOC2=O	1.04			35.6	200				80	198	
C[C@H]1CC12CCOC2=O (stereo partly drawn)	1.27	210		44.1	7170		149	> 300			
CCC1(C(C)C)CCOC1=O (stereo not drawn)	1.5	169		35.2	240		222	> 300			
CC1CCCC12CCOC2=O (stereo not drawn)	0.93			39.5	680		252	> 500			
O=C1OCCC12CC2							62	> 500			> 10000
CC1(C)CCCC12CCOC2=O (stereo not drawn)	1			41.8	360		327	10			
CC(C)C1(C(C)C)CCOC1=O	1.49			33.4	220		328			137	
CCC1(C)CCOC1=O (stereo not drawn)	1.27			80.7	2280		170				
